Compound activity (PubChem)
Only some compounds are listed: those with a hit (about 1.1% of all), similar ones and a draw of the others.
Avidin fluor = avidin bead compound fluorescence profile. 220,000 compounds, 0.38% hits. Avidin beads, compound fluorescence 488/530 nm, flow cytometry; hits give high values. AID 1775. fluorescence (KMESF) at 10 µM; in the data active means fluorescence above about 47
Arrestin-AP2 inh = blocks beta-arrestin peptide binding to AP2 adaptin; FITC-arrestin peptide / GST-AP2 beads, flow cytometry; AP2 beta2 appendage carries R879A mutation; 340,000 compounds, 0.31% hits; inhibition, % at 10 µM;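 active means inhibition above a set limit, near 3 SD of compounds lacking own fluorescence, cut at about 54% in these data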;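 further: plate controls were DMSO wells for no effect and 5 µM unlabelled arrestin peptide for full effect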
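System: GST-AP2 R879A bound to glutathione beads, E. coli-expressed. Also added: 50 nM FITC-arrestin peptide. Schedule: compound with beads 12 min RT, then probe 1 h RT. Signal: bead flow cytometry, FITC channel. Read-out basis: percent response.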
Pemphigus Ab inh = human desmoglein-3 autoantibody binding inhibition | DSG3-coupled beads, scFv-anti-DSG3-GFP binding, flow cytometry; hits give low values | AID 588358 | binding (percent of control), % at 10 µM | 310,000 compounds, 0.48% hits;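 active means binding more than 3 SD below its plate's average and above zero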;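 further: hits lower antibody fragment binding to DSG3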
GSH fluor = GSH bead compound fluorescence profile. GSH beads flow cytometry, compound fluorescence 488/530 nm; hits give high values. fluorescence (KMESF) at 10 µM. 190,000 compounds, 0.25% hits. AID 1776; in the data active means fluorescence above about 89;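 further: glutathione beads carrying GST-tagged Bcl family fusion proteins plus one bare bead set; values are compound well signal with DMSO vehicle wells as background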
Arr AP2 CP1 = blocks beta-arrestin peptide binding to human AP2 | 1,300 compounds, 2% hits | shares compounds with Arrestin-AP2 inh | inhibition, % at 10 µM | AID 504908 | GST-AP2 beads, FITC arrestin peptide binding, flow cytometry; GST-fused beta2-adaptin appendage, R879A mutant;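 active means inhibition above a set limit, roughly 3 SD of non-fluorescent compound noise, cut at about 38% in these data; inactive means inhibition at or below that limit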;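 further: loss of bead fluorescence from 50 nM FITC arrestin peptide bound to appendage; 0% = negative control wells and 100% = excess unlabelled arrestin peptide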
Target sequence (P63010 whole entry, looked up, the tested form may be a part, one chain of several): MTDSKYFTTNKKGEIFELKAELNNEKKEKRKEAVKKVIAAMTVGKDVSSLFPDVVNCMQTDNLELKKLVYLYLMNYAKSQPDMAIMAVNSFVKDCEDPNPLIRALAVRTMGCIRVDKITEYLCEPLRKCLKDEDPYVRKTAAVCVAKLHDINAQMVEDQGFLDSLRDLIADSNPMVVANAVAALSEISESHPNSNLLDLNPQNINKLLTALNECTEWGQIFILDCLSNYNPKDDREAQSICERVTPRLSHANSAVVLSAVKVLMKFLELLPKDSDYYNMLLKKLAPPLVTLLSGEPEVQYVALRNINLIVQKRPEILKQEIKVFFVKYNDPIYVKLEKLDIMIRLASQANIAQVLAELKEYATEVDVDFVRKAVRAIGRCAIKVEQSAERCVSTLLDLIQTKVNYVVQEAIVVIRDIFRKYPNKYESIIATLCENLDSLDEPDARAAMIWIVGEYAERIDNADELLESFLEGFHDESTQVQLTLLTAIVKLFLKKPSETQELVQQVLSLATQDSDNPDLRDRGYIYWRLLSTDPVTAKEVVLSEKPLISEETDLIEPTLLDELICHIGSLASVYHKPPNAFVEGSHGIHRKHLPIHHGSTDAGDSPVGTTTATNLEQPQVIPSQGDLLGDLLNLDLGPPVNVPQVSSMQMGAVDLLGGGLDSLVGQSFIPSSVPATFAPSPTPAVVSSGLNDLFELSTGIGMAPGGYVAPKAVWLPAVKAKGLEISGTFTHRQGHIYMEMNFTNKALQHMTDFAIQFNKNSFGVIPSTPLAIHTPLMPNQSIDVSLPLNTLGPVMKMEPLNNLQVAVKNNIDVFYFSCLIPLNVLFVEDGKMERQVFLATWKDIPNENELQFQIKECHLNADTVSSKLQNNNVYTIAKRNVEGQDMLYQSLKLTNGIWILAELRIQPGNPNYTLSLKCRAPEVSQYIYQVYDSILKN
GST-FITC bead = disrupts GST binding to glutathione beads, arrestin-AP2 artifact; 1,300 compounds, 2% hits; shares compounds with Arrestin-AP2 inh; inhibition, % at 10 µM; GST-fluorescein binding to GSH beads, fluorescence, counter-screen;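 active means inhibition above 50%, about 3 SD of the inhibition seen with non-fluorescent compounds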;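 further: fluorescein maleimide labelled GST captured on 4 micron glutathione beads; higher means more loss of bead fluorescence from quenching or blocked binding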
* = called active by the depositor; ! = not active in a repeat.

O=c1c(CO)cc(CO)cc(CO)c1O was read as Avidin fluor 5, Arrestin-AP2 inh 17 and Pemphigus Ab inh 84.
O=C(/C=C/c1ccc(F)cc1)Nc1ccc(S(=O)(=O)N2CCOCC2)cc1 was read as Arrestin-AP2 inh 54*, Pemphigus Ab inh 78, Arr AP2 CP1 -6 and GST-FITC bead 10.
`CCC(=O)Nc1ccc(C(=O)c2ccccc2)cc1` gave Avidin fluor 4, Arrestin-AP2 inh 84*, Pemphigus Ab inh 99, GSH fluor 49, Arr AP2 CP1 -1 and GST-FITC bead -13.
Cc1cccc(NC(=O)CSCC(=O)Nc2ccc(S(=O)(=O)N3CCCCC3)cc2)c1 was read as Arrestin-AP2 inh 3 and Pemphigus Ab inh 99.
Screening COc1ccc(NC(=O)CCCCn2c(=O)[nH]c3ccccc3c2=O)cc1 returned Avidin fluor 38, Arrestin-AP2 inh 5, Pemphigus Ab inh 102, GSH fluor 14, Arr AP2 CP1 -3 and GST-FITC bead -3.
CN1c2ccccc2N(C)C1(C)c1ccccc1 was read as Avidin fluor 0, Arrestin-AP2 inh 67*, Pemphigus Ab inh 84, GSH fluor 5, Arr AP2 CP1 62* and GST-FITC bead 26.
For O=C(CCn1c(=S)[nH]c2ccccc2c1=O)Nc1ccc(F)cc1 the results were Arrestin-AP2 inh 74*, Pemphigus Ab inh 83, Arr AP2 CP1 14 and GST-FITC bead 84*.
`COc1ccc(NC(=O)CC(C)CC(=O)NCc2ccc(F)cc2)c(OC)c1` (stereo not given) gave Arrestin-AP2 inh -7 and Pemphigus Ab inh 105.
For CC1CC(C)CN(c2oc(-c3ccccc3Cl)nc2C#N)C1 (stereo not given) the results were Avidin fluor 8, Arrestin-AP2 inh 118*, Pemphigus Ab inh 101, GSH fluor 16, Arr AP2 CP1 14 and GST-FITC bead -1.
COC(=O)c1ccccc1S(=O)(=O)N1CCC(C(=O)NCCC2=CCCCC2)CC1 was read as Arrestin-AP2 inh 63*, Pemphigus Ab inh 88, Arr AP2 CP1 -5 and GST-FITC bead -1.
`COc1cc(-n2c(=O)c3ccccc3n(Cc3cccc(C)c3)c2=O)cc(OC)c1OC` gave Avidin fluor 9, Arrestin-AP2 inh 8, Pemphigus Ab inh 98 and GSH fluor 26.
CCOC(=O)C1=C(COC(=O)COc2ccc(OCC)cc2)NC(=O)NC1C (stereo not given) was read as Arrestin-AP2 inh 16, Pemphigus Ab inh 95, Arr AP2 CP1 -8 and GST-FITC bead -7.
For O=c1[nH]c2ccc(NC(=S)Nc3ccccc3Cl)cc2[nH]1 the results were Avidin fluor 5, Arrestin-AP2 inh 55*, Pemphigus Ab inh 108, GSH fluor 13, Arr AP2 CP1 3 and GST-FITC bead -4.
For O=C(N/N=C/c1cccc([N+](=O)[O-])c1)c1cccc(Br)c1 the results were Avidin fluor 14, Arrestin-AP2 inh 104*, Pemphigus Ab inh 105, GSH fluor 15, Arr AP2 CP1 13 and GST-FITC bead 60*.
For CCOC(=O)C1=C(COC(=O)COc2ccccc2C=O)NC(=O)NC1C (stereo not given) the results were Arrestin-AP2 inh 10.
For O=Cc1c(NCc2ccc(F)cc2)c2ccccc2[nH]c1=O the results were Arrestin-AP2 inh 6 and Pemphigus Ab inh 103.
`COc1ccccc1CCNC(=O)C1CCC(=O)N(Cc2ccccc2OC)C1` (stereo not given) gave Arrestin-AP2 inh 66*, Pemphigus Ab inh 111, Arr AP2 CP1 9 and GST-FITC bead -3.
Screening CCn1c(=O)c(C(=O)Nc2ccccc2)c(O)c2ccccc21 returned Arrestin-AP2 inh 5 and Pemphigus Ab inh 110.
COc1ccc(Cl)cc1C(=O)NNC(=O)CNC(=O)c1ccco1 was read as Arrestin-AP2 inh 2 and Pemphigus Ab inh 101.
`COc1ccc(-c2cc(C(=O)Nc3c(C)n(C)n(-c4ccccc4)c3=O)c3ccccc3n2)cc1OC` gave Arrestin-AP2 inh 56*, Pemphigus Ab inh 106, Arr AP2 CP1 -10 and GST-FITC bead -3.
COc1ccc(CNC(=O)CN(CC2CCCO2)C(=O)CNS(=O)(=O)c2ccc(C)cc2)cc1 (stereo not given) was read as Avidin fluor 15, Arrestin-AP2 inh 77*, Pemphigus Ab inh 105, GSH fluor 13, Arr AP2 CP1 -4 and GST-FITC bead 1.
`O=C(NCCc1ccccc1)C1CCC(=O)N(Cc2cccc(C(F)(F)F)c2)C1` (stereo not given) gave Arrestin-AP2 inh 1, Pemphigus Ab inh 116, Arr AP2 CP1 -5 and GST-FITC bead 1.
`CN1C2=CC=CC=CC2=[N+](C)C12C=CC(=[N+]([O-])[O-])C=C2[N+](=O)[O-]` (stereo not given) gave Avidin fluor 8, Arrestin-AP2 inh 54*, Pemphigus Ab inh 76*, GSH fluor 13, Arr AP2 CP1 2 and GST-FITC bead -7.
`Cc1ccccc1CNCCCSc1ncccn1` gave Arrestin-AP2 inh 8 and Pemphigus Ab inh 107.
For COc1ccc(C2C(=O)c3ccccc3C2=O)cc1OC the results were Avidin fluor 8, Arrestin-AP2 inh 61*, Pemphigus Ab inh 89, GSH fluor 11, Arr AP2 CP1 6 and GST-FITC bead -4.
Screening O=C(COC(=O)c1ccc2c(c1)OCO2)Nc1ccccc1Cl returned Arrestin-AP2 inh -1 and Pemphigus Ab inh 100.
`O=C(CC1C(=O)NCCN1Cc1ccc(Cl)c(F)c1)NC1CCC1` (stereo not given) gave Arrestin-AP2 inh 35 and Pemphigus Ab inh 102.
COc1ccc(NS(=O)(=O)c2cccc(C(=O)NCC3(N4CCOCC4)CCCCC3)c2)cc1 was read as Arrestin-AP2 inh -9, Pemphigus Ab inh 118, Arr AP2 CP1 9 and GST-FITC bead -6.
CCOc1ccc(S(=O)(=O)N(CC(=O)N/N=C/c2ccc(-c3ccc([N+](=O)[O-])cc3)o2)c2ccccc2)cc1 was read as Avidin fluor 14, Arrestin-AP2 inh 5, Pemphigus Ab inh 103 and GSH fluor 9.
CCc1ccc(NC(=O)Nc2cnccn2)cc1 was read as Arrestin-AP2 inh -2, Pemphigus Ab inh 109, Arr AP2 CP1 6 and GST-FITC bead 0.
`COc1ccccc1CN1CC(C(=O)NCc2c(F)ccc(C)c2F)CCC1=O` (stereo not given) gave Arrestin-AP2 inh 9, Pemphigus Ab inh 103, Arr AP2 CP1 -1 and GST-FITC bead -4.
Screening CCN(CC)C(=O)C(=O)c1cc(C)n(-c2ccc(F)cc2)c1C returned Avidin fluor 12, Arrestin-AP2 inh 2, Pemphigus Ab inh 88 and GSH fluor 16.
`COC(=O)c1ccc(CNC(=O)C2CCC(=O)N(CCc3ccccc3)C2)cc1` (stereo not given) gave Arrestin-AP2 inh 2, Pemphigus Ab inh 107, Arr AP2 CP1 -9 and GST-FITC bead 1.
Screening COc1cc(OC)cc(C(=O)O/N=C(\N)c2ccccn2)c1 returned Avidin fluor 6, Arrestin-AP2 inh 55*, Pemphigus Ab inh 100, Arr AP2 CP1 -5 and GST-FITC bead -5.
